How the values were obtained:
Conditions in all cases: stereoisomer not certain
[1] = biological target: UniProt Q8VF06
Summary of the method: (§1)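 Assay methods differ from source to source, frequently being transient luciferase assays in mammalian cell lines. For each receptor–molecule pair, the label responsive (active) applies when the original authors judged the measured signal statistically different from baseline, and non-responsive (inactive) applies otherwise.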

[2] = biological target: T1, UniProt Q8VF43
T1 sequence (whole entry): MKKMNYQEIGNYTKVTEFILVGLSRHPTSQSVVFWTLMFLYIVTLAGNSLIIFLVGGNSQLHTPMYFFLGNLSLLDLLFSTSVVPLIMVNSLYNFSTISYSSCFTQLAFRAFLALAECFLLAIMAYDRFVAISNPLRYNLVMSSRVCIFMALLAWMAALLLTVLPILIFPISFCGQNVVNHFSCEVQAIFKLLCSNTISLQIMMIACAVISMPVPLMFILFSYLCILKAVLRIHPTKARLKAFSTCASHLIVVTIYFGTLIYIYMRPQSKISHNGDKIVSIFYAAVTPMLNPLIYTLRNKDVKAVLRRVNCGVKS
Summary of the method: as §1

[3] = biological target: T2, UniProt Q8VF52
T2 sequence (whole entry): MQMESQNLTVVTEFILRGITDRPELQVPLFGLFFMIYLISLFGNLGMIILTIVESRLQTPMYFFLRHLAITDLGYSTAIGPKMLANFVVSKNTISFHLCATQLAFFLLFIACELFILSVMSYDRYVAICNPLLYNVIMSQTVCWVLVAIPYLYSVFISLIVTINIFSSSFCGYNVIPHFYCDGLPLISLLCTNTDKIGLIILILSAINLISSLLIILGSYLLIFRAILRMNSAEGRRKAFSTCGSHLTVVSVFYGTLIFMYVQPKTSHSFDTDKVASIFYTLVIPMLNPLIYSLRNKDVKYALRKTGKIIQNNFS
Summary of the method: as §1

[4] = biological target: T3, UniProt Q8VFM8
T3 sequence (whole entry): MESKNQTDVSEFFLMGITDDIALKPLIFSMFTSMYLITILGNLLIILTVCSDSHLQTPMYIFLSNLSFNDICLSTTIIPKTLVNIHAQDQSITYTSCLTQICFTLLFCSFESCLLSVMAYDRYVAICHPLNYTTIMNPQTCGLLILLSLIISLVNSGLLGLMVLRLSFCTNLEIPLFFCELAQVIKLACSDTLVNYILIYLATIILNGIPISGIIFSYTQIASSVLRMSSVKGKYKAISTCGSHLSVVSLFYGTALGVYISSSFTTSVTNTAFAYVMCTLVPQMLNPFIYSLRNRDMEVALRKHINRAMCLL
Summary of the method: as §1

[5] = biological target: T4, UniProt Q8VF24
T4 sequence (whole entry): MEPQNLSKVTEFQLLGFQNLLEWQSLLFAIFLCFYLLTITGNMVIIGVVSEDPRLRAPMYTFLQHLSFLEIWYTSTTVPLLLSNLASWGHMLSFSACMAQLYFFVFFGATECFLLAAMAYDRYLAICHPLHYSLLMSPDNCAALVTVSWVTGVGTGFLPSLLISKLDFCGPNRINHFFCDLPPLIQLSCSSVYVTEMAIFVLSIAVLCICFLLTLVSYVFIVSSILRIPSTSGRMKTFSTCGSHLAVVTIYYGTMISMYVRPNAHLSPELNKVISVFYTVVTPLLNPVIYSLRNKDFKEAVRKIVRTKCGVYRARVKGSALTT
Summary of the method: as §1

[6] = biological target: T5, UniProt Q8VF44
T5 sequence (whole entry): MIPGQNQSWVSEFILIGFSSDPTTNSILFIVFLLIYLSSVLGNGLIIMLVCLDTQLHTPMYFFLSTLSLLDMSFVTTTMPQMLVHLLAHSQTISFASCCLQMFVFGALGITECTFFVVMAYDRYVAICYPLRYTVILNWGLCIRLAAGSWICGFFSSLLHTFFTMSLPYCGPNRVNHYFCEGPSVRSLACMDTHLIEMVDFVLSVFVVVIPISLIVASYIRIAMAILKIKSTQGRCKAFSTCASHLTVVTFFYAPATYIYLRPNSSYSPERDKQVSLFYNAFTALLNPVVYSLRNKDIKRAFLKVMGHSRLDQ
Summary of the method: as §1

[7] = biological target: T6, UniProt Q8VFG6
T6 sequence (whole entry): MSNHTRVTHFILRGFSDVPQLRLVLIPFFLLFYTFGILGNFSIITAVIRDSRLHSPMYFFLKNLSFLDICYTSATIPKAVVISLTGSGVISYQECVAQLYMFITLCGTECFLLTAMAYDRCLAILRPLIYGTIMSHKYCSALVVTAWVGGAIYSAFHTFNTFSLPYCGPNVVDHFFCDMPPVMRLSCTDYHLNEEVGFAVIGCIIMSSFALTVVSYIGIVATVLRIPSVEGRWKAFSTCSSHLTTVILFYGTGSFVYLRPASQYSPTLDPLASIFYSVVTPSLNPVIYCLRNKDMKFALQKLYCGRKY
Summary of the method: as §1

Measured: odorant receptor agonist call

Sequence of UniProt Q8VF06 (Q8VF06 as listed by the source): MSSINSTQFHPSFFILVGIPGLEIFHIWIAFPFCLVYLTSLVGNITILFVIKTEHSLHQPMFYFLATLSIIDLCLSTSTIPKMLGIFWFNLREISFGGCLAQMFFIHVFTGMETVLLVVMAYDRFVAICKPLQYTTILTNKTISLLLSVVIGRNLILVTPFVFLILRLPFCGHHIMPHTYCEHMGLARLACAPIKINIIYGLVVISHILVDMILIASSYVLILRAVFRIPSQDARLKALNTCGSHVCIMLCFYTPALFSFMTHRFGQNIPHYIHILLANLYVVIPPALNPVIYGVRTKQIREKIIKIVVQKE

CCCCC=O
inactive: [1] | [2] | [3] | [4]

CCCCCCCCS
not listed: [1]
inactive: all other assays above

CCCCCCOC(C)=O
not listed: [1]
inactive: all other assays above

CCCCC(C)=O
not listed: [1]
inactive: all other assays above

CC12CCC(CC1=O)C2(C)C (configuration not stated)
active: [5] | [3]
not listed: [1]
inactive: all other assays above

CCCCC(=O)O
inactive: all assays above

CCCCCCCO
inactive: all assays above

CCCCCCCCC(=O)O
active: [1]
inactive: all other assays above

CCCCCCCCO
inactive: all assays above

CCCCCCO
inactive: all assays above

O=C([O-])CCCCCCCC(=O)[O-].[H+].[H+]
inactive: [1] | [2] | [3] | [4]

CCCCCCCCCCCC(=O)O
inactive: [1]

CCCC(C)=O
not listed: [2] | [4]
inactive: all other assays above

CCCCCCCC(=O)[O-].[H+]
active: [1]
inactive: [5] | [6] | [3] | [7]

O=C(c1ccccc1)c1ccccc1
active: [6]
not listed: [1]
inactive: all other assays above

CCCCCOC(=O)CCCCC
not listed: [1]
inactive: all other assays above

CCCCCC1=C(C)CCC1=O
active: [3]
not listed: [1]
inactive: all other assays above

CCCCOC=O
not listed: [1]
inactive: all other assays above

CCCCOC(=O)CCC
inactive: [1]

C=CCOC(=O)CCCCCC
not listed: [1]
inactive: all other assays above

O=C(O)CCCCCCCCCC(=O)O
inactive: [1]

O=C(O)CCCCCCCCCCCBr
active: [1]

CC(=O)OCc1ccccc1
not listed: [1]
inactive: all other assays above

From the M2OR odorant receptor database
